KCNK3 inh: human KCNK3 channel inhibition, primary screen; CHO-KCNK3 thallium flux, FluxOR fluorescence; stronger effect = lower value; B-score at 10 µM; O14649; 340,000 tested, 0.84% active;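 active = B-score under library mean minus 4 SD, starting fluorescence ratio at most library mean plus 5 SD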;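 also: more negative B-score means stronger inhibition of thallium flux through KCNK3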
hERG rescue: shields human hERG channel from block by proarrhythmic agents. Q12809. CHO-hERG, FluxOR thallium flux, dofetilide IC70 present. activation (rescue from dofetilide block), less the hit threshold, % at 10 µM. 310,000 tested, 0.51% active;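 active = activation above the mean of controls blocked by dofetilide plus 5 SD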;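 also: thallium influx through hERG after potassium depolarization seen as dye fluorescence rise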
KCNQ1 act: potentiates or activates the human KCNQ1 potassium channel | CHO-K1 KCNQ1, thallium flux FluxOR fluorescence; stronger effect = higher value | B-score at 10 µM | 310,000 tested, 0.35% active;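 active = fluorescence ratio B-score, a plate-corrected score, at least three library SD, with initial intensity B-score within 5 SD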
Target sequence (P51787 whole entry, looked up): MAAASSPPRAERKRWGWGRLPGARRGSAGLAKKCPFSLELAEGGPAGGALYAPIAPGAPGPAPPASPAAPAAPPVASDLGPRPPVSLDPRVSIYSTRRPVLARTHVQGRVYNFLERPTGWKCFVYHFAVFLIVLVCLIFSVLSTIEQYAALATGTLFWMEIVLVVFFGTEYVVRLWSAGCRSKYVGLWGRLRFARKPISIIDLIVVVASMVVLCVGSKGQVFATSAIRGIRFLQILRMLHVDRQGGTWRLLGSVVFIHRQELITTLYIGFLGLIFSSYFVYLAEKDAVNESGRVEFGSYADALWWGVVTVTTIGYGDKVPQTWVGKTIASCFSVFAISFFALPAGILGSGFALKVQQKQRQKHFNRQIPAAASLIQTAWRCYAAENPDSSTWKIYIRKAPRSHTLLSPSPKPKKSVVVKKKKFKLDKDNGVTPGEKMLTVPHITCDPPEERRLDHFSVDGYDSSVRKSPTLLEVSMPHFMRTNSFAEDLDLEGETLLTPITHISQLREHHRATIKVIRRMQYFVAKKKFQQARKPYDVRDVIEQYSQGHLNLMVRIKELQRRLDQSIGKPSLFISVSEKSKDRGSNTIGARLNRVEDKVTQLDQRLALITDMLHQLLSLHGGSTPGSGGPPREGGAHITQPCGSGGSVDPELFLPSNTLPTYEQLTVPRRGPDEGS
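System: CHO-K1 cells stably expressing KCNQ1 / Medium: assay buffer for compound exposure, DMSO matched across wells / Reagent: thallium- and potassium-containing depolarizing buffer / Compound: one concentration, matched DMSO / Incubation: 20 min compound pretreatment at room temperature / Measured by: kinetic FluxOR fluorescence, 10 s baseline plus 110 s post-stimulus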
KCNQ1 block: human KCNQ1 channel inhibition. CHO-K1 KCNQ1, FluxOR thallium flux fluorescence; stronger effect = higher value. B-score at 10 µM. 310,000 tested, 1.3% active;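 active = compounds whose thallium flux B-score, printed positive for inhibition, exceeds three library SD while starting fluorescence stays within three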;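 also: channel opened by potassium depolarization with thallium stimulus after 20 min compound exposure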
KCNK9 inh: inhibitors of human KCNK9 two-pore domain potassium channel; B-score at 10 µM; 310,000 tested, 1.2% active; Q9NPC2; HEK293 KCNK9, FluxOR thallium flux fluorescence; stronger effect = lower value;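 active = ratio B-score over 3 SD below the library mean, with starting fluorescence within 5 SD of its mean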;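 also: negative B-score means less thallium flux so channel inhibition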
KCC2 mod: KCC2 (human) Cl- transport modulation; 190,000 tested, 2.2% active; B-score of Tl+ flux slope (higher = more flux/activation; lower = inhibition) at 10 µM; Q9H2X9; KCC2 cells, thallium flux FluoZin-2 fluorescence;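 active = thallium flux slope and its plate-corrected score both differing from the plate sample mean at a set confidence after two filtering rounds, in either direction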;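 also: slope of fluorescence scaled to starting intensity during 10 to 20 s after thallium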
Numbers without * were called inactive; i = inactive; x = not tested or not shown. Shown are actives, neighbours in structure and some others; about 4.1% of the full set was active somewhere.

SMILES | KCNK3 inh | hERG rescue | KCNQ1 act | KCNQ1 block | KCNK9 inh | KCC2 mod
O=c1c2ccccc2sn1-c1ccccc1 | i | 6.5* | i | i | i | 0.274
CC(C)OC(=O)C(C#N)c1nc2ccccc2nc1N1CCCC1 (stereo not given) | i | -5.1 | i | i | i | -0.814
COc1ccc2nc(NC(=O)CN3CCOCC3)sc2c1 | i | 7.3* | i | i | i | x
COc1ccccc1C1C2=C(N=c3s/c(=C/c4cccc(OCC(=O)O)c4)c(=O)n31)c1ccccc1CC2 (stereo not given) | i | x | x | x | x | -3.77
CCc1ccccc1Nc1nc(N)nc(COC(=O)CCNS(=O)(=O)c2ccccc2)n1 | i | -16.9 | i | i | -8.06* | x
COc1ccc(Cl)cc1NC(=O)CC1S/C(=N/N=C2CCCCCC2)NC1=O (stereo not given) | i | -12.4 | i | i | i | x
COc1ccc(Cl)cc1NC(=O)COC(=O)C1=NNC(=O)CC1 | i | x | x | x | x | x
CCOC(=O)c1cnn(-c2nc3c(C)cccc3s2)c1C | i | -1.2 | i | i | i | -0.465
COc1ccc(C/C(C)=N/NC(=S)Nc2ccccc2)cc1 | i | -4.3 | i | i | i | 31.9*
CCCCNC(=S)NNC(=O)c1nn(C)c(C)c1Cl | i | -13.8 | 17* | i | i | 0.392
CCCNC(=O)c1onc(CSc2ccccc2)c1C(=O)NCCC | i | -11.1 | i | i | i | x
Oc1ccc(C[C@H]2CNC(=S)N2CC2CCCN2C[C@H](Cc2ccccc2)N2C[C@H](Cc3ccc(O)cc3)N(CCc3ccccc3)C2=S)cc1 (stereo not given in full) | i | x | x | x | x | x
CN(Cc1ccc(F)cc1)C(=O)c1cccc(S(=O)(=O)N2CCN(c3ccc(F)cc3)CC2)c1 | i | -12.4 | i | i | i | x
Cc1nonc1NC(=O)CSc1ccccn1 | i | -6.0 | i | i | i | x
O=C1NC(Nc2nccs2)(C(F)(F)F)C(=O)N1CCc1ccccc1 (stereo not given) | i | -5.5 | i | i | i | -2.58*
CN(C)S(=O)(=O)c1cccc(NC(=O)c2ccc(NS(=O)(=O)c3cccs3)cc2)c1 | i | x | x | x | x | x
O=C1NC(=O)N2CCSC2(Cc2ccccc2)N1 (stereo not given) | i | x | x | x | x | x
CCOc1cc(/C=N/NC(=O)c2ccc(O)cc2)ccc1Oc1nc(Cl)ncc1F | i | -2.5 | i | i | -7.77* | -0.965
CCOC(=O)c1c(NC(=S)NCC2CCCO2)sc(C)c1C (stereo not given) | i | -2.0 | i | i | i | 25.2*
CCCN(CC(=O)Nc1ccccc1Br)CC(=O)Nc1ccc(F)c(F)c1F | i | -7.8 | i | i | -7.01* | -1.58
CCCc1nnc(NC(=O)CN2CCOCC2)s1 | i | 12.2* | i | i | i | x
CC(=N\NC(=O)c1ccc([N+](=O)[O-])cc1)/C(=N/O)C(=O)Nc1ccccc1 | i | -14.4 | i | 6* | i | x
CSc1ccc(S(=O)(=O)N2CCC(C(=O)Nc3ccccc3C(F)(F)F)CC2)cc1 | i | -5.9 | i | i | i | x
COc1cc(C2c3cc4c(cc3OC(NCc3ccccc3)C2C)OCO4)cc(OC)c1OC (stereo not given) | i | x | x | x | x | x
CCCC(OC(=O)CC1Sc2ccccc2NC1=O)C(=O)NCc1ccco1 (stereo not given) | i | -10.2 | i | i | i | -0.151
SMILES | KCNK3 inh | hERG rescue | KCNQ1 act | KCNQ1 block | KCNK9 inh | KCC2 mod
c1coc(CNc2c3c(nc4ncnn24)CCC3)c1 | i | -3.7 | i | i | i | 0.0211
Cc1[nH]n(-c2ccccc2)c(=O)c1/C=N/O | i | -3.7 | i | i | i | x
Cc1ccccc1NC(=S)NC(=O)c1cc(-c2ccccc2)nc2ccccc12 | i | 3.4 | 19* | i | i | 14.3*
O=C(NCc1ccccc1Cl)C1CCC(CNc2nc(=S)[nH]c3ccccc23)CC1 (stereo not given) | i | 5.6* | i | i | i | -0.00235
COc1ccc(C(C(=O)OCCN(C)C)c2ccccc2)cc1 (stereo not given) | i | -3.3 | i | i | -6.81* | 0.193
O=C(O)c1cc2c(N3CCC(Cc4ccccc4)CC3)ncnc2s1 | i | -0.2 | i | i | i | -3.18
O=C(NCC1CCCCC1)c1cccc(S(=O)(=O)N2CCCC2)c1 | i | x | x | x | x | x
CCc1ccc(NC(=O)c2cc3c(C)nc4ccccc4c3o2)cc1 | i | -11.9 | i | 6* | i | -0.0701
O=C(Nc1nccs1)c1ncc(Cl)c(Cl)c1Cl | i | -5.7 | i | i | i | x
Cc1cc(N/N=C/c2cccc(Cl)c2)nc(-n2nc(C)cc2C)n1 | i | -9.2 | i | i | -8.02* | x
COc1ccc(C(=O)NC2CCc3ccccc32)cc1OC1CCN(C(C)C)CC1 (stereo not given) | i | -4.4 | i | i | i | x
CN1Cc2sc(NC(=S)NC(=O)c3ccccc3)c(C#N)c2CC1(C)C | i | -14.6 | i | 8* | i | -0.248
Cc1ccc(-c2nn(-c3ccccc3)cc2C(=O)N2CCN(c3ccccn3)CC2)cc1 | i | -20.0 | i | i | i | 0.348
Cn1c(=O)c2c(ncn2CC(=O)OCc2ccccc2)n(C)c1=O | i | 5.3* | i | i | i | 0.00741
O=C(Cc1cccs1)Nc1cccc(-c2nc3cc4ccccc4cc3[nH]2)c1 | i | -20.9 | i | 9* | i | -1.73
O=C(Nc1cccc(-c2nc3ccccc3[nH]2)c1)c1ccco1 | i | -36.9 | i | i | -6.92* | x
CC(=O)Nc1cccc(C(=O)OCC(=O)N2CCN(C(=O)COC(=O)c3cccc(NC(C)=O)c3)CC2)c1 | i | x | x | x | x | x
CC/C(C)=N/NC(=O)c1[nH]c2ccc(C)cc2c1-c1ccccc1 | i | 5.5* | i | i | i | -0.0176
CCN(C(=O)c1ccc2c(c1)OCO2)C12CC3CC(CC(C3)C1)C2 | i | x | x | x | x | x
CC1CC2(CCCCC2)N2C(=O)C(=O)c3cccc1c32 (stereo not given) | i | -6.4 | i | i | i | -2.22
COc1ccc2oc(C(=O)Nc3ccc(S(=O)(=O)N(C)C4CCN(C)CC4)cc3)c(C)c2c1 | i | -10.9 | i | i | i | x
CC(=O)N1CC(C)Sc2ccc(S(=O)(=O)NCCc3cccc(C)c3)cc21 (stereo not given) | i | -7.6 | i | i | i | x
COC(=O)C(CC(C)C)NC(=O)CSc1nc(-c2ccccc2)c(C#N)c(=O)[nH]1 (stereo not given) | i | 5.3* | i | i | i | x

Screening data: PubChem BioAssay, several laboratories
